Measurements reported in PMC7395825 (OncoTargets and therapy, 2020).
Values joined by “and” are separate entries in the source; they are usually repeats but may differ in a detail not shown here. Equal values may be shown once. Read-outs that look alike come from different tables or passages of the source.

What was measured:
DLD-1 cancer cells [1] = assay: MTT assay, in vitro antiproliferative activity, DLD-1; type: cell-based, human; details: for TGI (total 100% growth inhibition): DLD-1, MTT, 48 hours of drug exposure; for GI50 / IC50: Homo sapiens, DLD-1, 48 h; for GI50: read-out: GI50 (50% growth inhibition); for IC50: read-out: IC50 (half maximal cytotoxic concentration)
Summary of the method: (§1)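 Cells kept in ATCC-recommended medium with 10% FBS and 1% penicillin/streptomycin at 37°C, 5% CO2, seeded at 8×10^3 cells/well. After 24 h, exposed 48 h to test compound (DMSO stock 15 mM) at seven concentrations across 1–100 μM. Medium renewed, MTT added for 3 h, formazan dissolved in DMSO, absorbance read at 540 nm. […] Triplicate.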

HT-29 cancer cells [2] = assay: MTT assay, in vitro antiproliferative activity, HT-29; type: cell-based, human; details: for TGI (total 100% growth inhibition): HT-29, MTT, 48 hours of drug exposure, unit given; for GI50 / IC50: Homo sapiens, HT-29, 48 h; for GI50: read-out: GI50 (50% growth inhibition); for IC50: read-out: IC50 (half maximal cytotoxic concentration)
Summary of the method: as §1

LoVo cancer cells = assay: MTT assay, in vitro antiproliferative activity, LoVo; type: cell-based; details: Homo sapiens, 48 h; for GI50: read-out: GI50 (50% growth inhibition); for IC50: read-out: IC50 (half maximal cytotoxic concentration)
Summary of the method: as §1

[3] = MTT assay, normal lung cells; type: cell-based, human; details: human, MRC5 normal lung cells
Summary of the method: as §1

[4] = tested on: healthy lung (MRC5) cells; assay: MTT assay, normal lung cells; type: cell-based, human; details: for GI50: Homo sapiens, MRC5, 48 h, read-out: GI50 (50% growth inhibition); for Selectivity: GI50, TGI and IC50 values, MRC5 cells versus cancer cell lines: MRC5 versus DLD-1, HT-29, LoVo
Summary of the method: as §1

DLD-1 cancer cells [5] = assay: Flow cytometric analysis of apoptosis; type: cell-based, human; details: DLD-1, at IC50 concentration (KA39 9 μM, etoposide 27 μM)
HT-29 cancer cells [6] = assay: Flow cytometric analysis of cell cycle growth arrest; type: cell-based, human
Summary of the method: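 HT-29 cells seeded in 6-well plates and grown 24 h at 37°C, 5% CO2. Medium renewed, then cells exposed to test compound for 24 h or 48 h at the stated levels, with untreated and etoposide-treated parallels. Cells trypsinised, washed and lysed in nuclei extraction buffer for 15 min in the dark. DNA stained with PI/RNase solution for 30–60 min in the dark. Flow cytometry, 1×10^4 events per sample, triplicate.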

topoisomerase II = topoisomerase II (Homo sapiens, UniProt P11388); assay: DNA topoisomerase II assay; type: biochemical
Sequence of topoisomerase II (P11388 whole entry): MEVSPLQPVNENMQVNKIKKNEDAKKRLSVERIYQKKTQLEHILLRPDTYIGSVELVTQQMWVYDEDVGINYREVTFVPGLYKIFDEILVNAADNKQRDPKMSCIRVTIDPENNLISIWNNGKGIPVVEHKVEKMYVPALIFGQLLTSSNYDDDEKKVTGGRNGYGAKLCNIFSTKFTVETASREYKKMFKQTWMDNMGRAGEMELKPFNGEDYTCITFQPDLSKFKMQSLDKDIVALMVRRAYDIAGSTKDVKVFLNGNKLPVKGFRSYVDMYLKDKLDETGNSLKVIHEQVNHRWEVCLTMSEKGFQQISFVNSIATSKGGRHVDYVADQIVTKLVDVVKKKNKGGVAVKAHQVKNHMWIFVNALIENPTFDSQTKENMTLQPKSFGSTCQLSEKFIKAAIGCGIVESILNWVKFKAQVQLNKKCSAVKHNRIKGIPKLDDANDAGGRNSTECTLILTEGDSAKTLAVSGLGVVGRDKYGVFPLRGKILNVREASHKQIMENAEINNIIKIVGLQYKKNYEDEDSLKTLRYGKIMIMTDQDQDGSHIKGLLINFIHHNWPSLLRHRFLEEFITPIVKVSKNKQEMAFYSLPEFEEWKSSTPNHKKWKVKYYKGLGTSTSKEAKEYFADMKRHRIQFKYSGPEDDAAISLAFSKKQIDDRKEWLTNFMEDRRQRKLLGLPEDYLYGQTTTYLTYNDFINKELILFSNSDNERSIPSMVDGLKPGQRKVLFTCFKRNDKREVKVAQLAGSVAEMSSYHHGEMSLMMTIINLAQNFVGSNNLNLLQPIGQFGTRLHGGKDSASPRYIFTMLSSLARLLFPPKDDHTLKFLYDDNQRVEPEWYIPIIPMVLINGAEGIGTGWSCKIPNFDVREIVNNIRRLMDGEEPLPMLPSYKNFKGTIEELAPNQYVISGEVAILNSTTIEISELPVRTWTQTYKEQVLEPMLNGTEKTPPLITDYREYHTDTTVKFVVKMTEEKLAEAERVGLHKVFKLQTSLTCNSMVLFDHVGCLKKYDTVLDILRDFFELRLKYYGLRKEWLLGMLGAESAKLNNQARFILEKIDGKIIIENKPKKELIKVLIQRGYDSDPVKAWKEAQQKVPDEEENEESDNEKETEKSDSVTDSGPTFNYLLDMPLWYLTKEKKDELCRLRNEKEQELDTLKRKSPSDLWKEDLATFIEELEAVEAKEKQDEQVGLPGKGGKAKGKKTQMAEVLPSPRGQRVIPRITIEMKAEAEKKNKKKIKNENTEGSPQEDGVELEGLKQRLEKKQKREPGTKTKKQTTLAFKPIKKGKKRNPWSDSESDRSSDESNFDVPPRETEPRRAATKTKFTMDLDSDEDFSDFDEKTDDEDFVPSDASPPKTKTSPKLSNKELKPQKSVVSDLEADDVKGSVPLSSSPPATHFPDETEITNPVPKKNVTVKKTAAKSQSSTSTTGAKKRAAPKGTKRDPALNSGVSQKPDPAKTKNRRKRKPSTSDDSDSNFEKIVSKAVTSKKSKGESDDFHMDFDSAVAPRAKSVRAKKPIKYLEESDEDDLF

[7] = tested on: topIIα phosphorylation (Ser1106); assay: TopIIα phosphorylation cell-based ELISA, LoVo; set-up: species or system human; details: for maximum inhibitory effect on topIIα phosphorylation: LoVo cells, at either TGI or IC50 concentrations over 6 or 24 hour treatment; for effect on topIIα phosphorylation: LoVo, 6 hours, KA39 TGI and IC50, KA25 TGI 13.8 μΜ, KA26 TGI 100 μΜ
[8] = tested on: topIIα phosphorylation (Ser1106); assay: TopIIα phosphorylation cell-based ELISA, HT-29; set-up: species or system human; details: HT-29 cells, at either TGI or IC50 concentrations over 6 or 24 hour treatment
[9] = HT-29, IC50 concentration (KA39 19.5 μM), 24 hours
[10] = HT-29, TGI concentration (KA39 15.9 μM, etoposide 69 μM), 48 hours

COc1cc([C@@H]2c3cc4c(cc3[C@@H](O[C@@H]3O[C@@H]5CO[C@@H](C)O[C@H]5[C@H](O)[C@H]3O)[C@H]3COC(=O)[C@H]23)OCO4)cc(OC)c1O [Etoposide, reference compound]
TGI (total 100% growth inhibition) (DLD-1 cancer cells [1]): 8 ± 0.5 µM | GI50 (DLD-1 cancer cells [1]): 1800 ± 390 nM | IC50 (DLD-1 cancer cells [1]): 27 ± 0.28 µM | TGI (total 100% growth inhibition) (HT-29 cancer cells [2]): 69 ± 0.9 µM | GI50 (HT-29 cancer cells [2]): 9.5 ± 0.5 µM | IC50 (HT-29 cancer cells [2]): > 100 µM | GI50 (LoVo cancer cells): 14 ± 0.5 µM | IC50 (LoVo cancer cells): > 100 µM | IC50 at 48 h [3]: > 100 µM | GI50 [4]: 25 ± 0.3 µM | early apoptosis (Q4) (DLD-1 cancer cells [5]; 48 hours): 51.12% | late apoptosis (Q2) (DLD-1 cancer cells [5]; 48 hours): 18.84% | early apoptosis (Q4) (DLD-1 cancer cells [5]; 72 hours): 42.01% | late apoptosis (Q2) (DLD-1 cancer cells [5]; 72 hours): 30.48% | % of cells in G1 phase (HT-29 cancer cells [6]; [9]): 57.28% | % of cells in G2/M phase (HT-29 cancer cells [6]; [9]): 5.99% | % of cells in S phase (HT-29 cancer cells [6]; [9]): 16.50% | % of cells in SG (SubG1) phase (HT-29 cancer cells [6]; [9]): 20.23% | % of cells in G1 phase (HT-29 cancer cells [6]; [10]): 26.06% | % of cells in G2/M phase (HT-29 cancer cells [6]; [10]): 4.37% | % of cells in S phase (HT-29 cancer cells [6]; [10]): 13.10% | % of cells in SG (SubG1) phase (HT-29 cancer cells [6]; [10]): 55.80% | topoisomerase II reaction product on agarose gel (topoisomerase II): linear DNA

COc1cc(Cc2nnc3sc(/C=C/c4ccc(F)cc4)nn23)c(S(=O)(=O)N(C)C)cc1OC [KA25, (E)-2-((6-(4-Fluorostyryl)-[1,2,4]Triazolo[3,4-b][1,3,4]Thiadiazol-3-Yl)Methyl)-4,5-Dimethoxy-N,N-Dimethylbenzenesulfonamide]
TGI (total 100% growth inhibition) (DLD-1 cancer cells [1]): 65 ± 0.5 µM | GI50 (DLD-1 cancer cells [1]): 11400 ± 500 nM | IC50 (DLD-1 cancer cells [1]): > 100 µM | TGI (total 100% growth inhibition) (HT-29 cancer cells [2]): >100 µM | GI50 (HT-29 cancer cells [2]): 1 ± 0.3 µM | IC50 (HT-29 cancer cells [2]): > 100 µM | GI50 (LoVo cancer cells): 8 ± 0.76 µM | IC50 (LoVo cancer cells): > 100 µM | IC50 at 48 h [3]: > 100 µM | GI50 [4]: 15 ± 0.9 µM | Selectivity: GI50, TGI and IC50 values, MRC5 cells versus cancer cell lines [4]: 3–5 times | maximum inhibitory effect on topIIα phosphorylation [7]: 47% | effect on topIIα phosphorylation [7]: less significant inhibition of topIIα phosphorylation | maximum inhibitory effect on topIIα phosphorylation [8]: 33%

COc1cc(Cc2nnc3sc(/C=C/c4ccc(Cl)cc4)nn23)c(S(=O)(=O)N(C)C)cc1OC [KA26, (E)-2-((6-(4-Chlorostyryl)-[1,2,4]Triazolo[3,4-b][1,3,4]Thiadiazol-3-Yl)Methyl)-4,5-Dimethoxy-N,N-Dimethylbenzenesulfonamide]
TGI (total 100% growth inhibition) (DLD-1 cancer cells [1]): >100 µM | GI50 (DLD-1 cancer cells [1]): 1200 ± 810 nM | IC50 (DLD-1 cancer cells [1]): > 100 µM | TGI (total 100% growth inhibition) (HT-29 cancer cells [2]): >100 µM | GI50 (HT-29 cancer cells [2]): 2 ± 0.76 µM | IC50 (HT-29 cancer cells [2]): > 100 µM | GI50 (LoVo cancer cells): 15 ± 0.8 µM | IC50 (LoVo cancer cells): > 100 µM | IC50 at 48 h [3]: > 100 µM | GI50 [4]: 30 ± 0.9 µM | Selectivity: GI50, TGI and IC50 values, MRC5 cells versus cancer cell lines [4]: 3–5 times | maximum inhibitory effect on topIIα phosphorylation [7]: 18% | effect on topIIα phosphorylation [7]: did not affect the phosphorylation status of topIIα | maximum inhibitory effect on topIIα phosphorylation [8]: 50%

COc1cc(Cc2nnc3sc(-c4cc([N+](=O)[O-])ccc4[N+](=O)[O-])nn23)c(S(=O)(=O)N(C)C)cc1OC [KA39, 2-((6-(2,5-Dinitrophenyl)-[1,2,4]Triazolo[3,4-b][1,3,4]Thiadiazol-3-Yl)Methyl)-4,5-Dimethoxy-N,N-Dimethylbenzenesulfonamide]
TGI (total 100% growth inhibition) (DLD-1 cancer cells [1]): 5 ± 0.76 µM | GI50 (DLD-1 cancer cells [1]): 3000 ± 520 nM | IC50 (DLD-1 cancer cells [1]): 9 ± 0.76 µM | TGI (total 100% growth inhibition) (HT-29 cancer cells [2]): 15.9 µM and 15.9 ± 0.55 µM | GI50 (HT-29 cancer cells [2]): 11.5 ± 0.8 µM | IC50 (HT-29 cancer cells [2]): 19.5 ± 0.9 µM | GI50 (LoVo cancer cells): 2.2 ± 0.2 µM | IC50 (LoVo cancer cells): 10.5 ± 0.15 µM | IC50 at 48 h [3]: 40.5 ± 0.76 µM | GI50 [4]: 15 ± 0.36 µM | Selectivity: GI50, TGI and IC50 values, MRC5 cells versus cancer cell lines [4]: 3–5 times | early apoptosis (Q4) (DLD-1 cancer cells [5]; 48 hours): 17.35% | late apoptosis (Q2) (DLD-1 cancer cells [5]; 48 hours): 13.12% | early apoptosis (Q4) (DLD-1 cancer cells [5]; 72 hours): 20.68% | late apoptosis (Q2) (DLD-1 cancer cells [5]; 72 hours): 20.96% | % of cells in G1 phase (HT-29 cancer cells [6]; [9]): 46.64% | % of cells in G2/M phase (HT-29 cancer cells [6]; [9]): 3.74% | % of cells in S phase (HT-29 cancer cells [6]; [9]): 21.52% | % of cells in SG (SubG1) phase (HT-29 cancer cells [6]; [9]): 27.06% | % of cells in G1 phase (HT-29 cancer cells [6]; [10]): 40.95% | % of cells in G2/M phase (HT-29 cancer cells [6]; [10]): 9.48% | % of cells in S phase (HT-29 cancer cells [6]; [10]): 14.66% | % of cells in SG (SubG1) phase (HT-29 cancer cells [6]; [10]): 33.51% | topoisomerase II reaction product on agarose gel (topoisomerase II; pHOT1 supercoiled DNA, KA39 0.1, 1.0, 7.5 and 20 μΜ, non-EB gel): induced the formation of supercoiled DNA in all concentrations used | maximum inhibitory effect on topIIα phosphorylation [7]: 60% | effect on topIIα phosphorylation [7]: enhanced the phosphorylation status of topIIα | maximum inhibitory effect on topIIα phosphorylation [8]: 76%
